Data: ChEMBL document CHEMBL4825692, “Benzofuranyl-2-imidazoles as imidazoline I2 receptor ligands for Alzheimer's disease” (Eur J Med Chem, 2021)
Activity calls are given as the source filed them. No cut-off for these calls is given here.

Assays:
K562 = assay: Cytotoxicity against human K562 cells at 100 uM by real time IncuCyte proliferation assay; assay type: cell-based; settings: k562, 100 µM
Summary of the method: (§1)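 Adherent lines (LN-229, Capan-1, HCT-116, NCI-H460) seeded at 500–1500 cells/well and treated after overnight attachment. Suspension lines (HL-60, K-562, Z-138, DND-41) seeded at 2500–5500 cells/well directly with compound. Highest concentration 100 μM; proliferation tracked by real-time IncuCyte imaging over 72 h at 37 °C.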

hERG (KCNH2) = hERG (KCNH2) (Homo sapiens, UniProt Q12809); assay: Inhibition of human ERG at 10 uM
Sequence of hERG (KCNH2) (Q12809 whole entry): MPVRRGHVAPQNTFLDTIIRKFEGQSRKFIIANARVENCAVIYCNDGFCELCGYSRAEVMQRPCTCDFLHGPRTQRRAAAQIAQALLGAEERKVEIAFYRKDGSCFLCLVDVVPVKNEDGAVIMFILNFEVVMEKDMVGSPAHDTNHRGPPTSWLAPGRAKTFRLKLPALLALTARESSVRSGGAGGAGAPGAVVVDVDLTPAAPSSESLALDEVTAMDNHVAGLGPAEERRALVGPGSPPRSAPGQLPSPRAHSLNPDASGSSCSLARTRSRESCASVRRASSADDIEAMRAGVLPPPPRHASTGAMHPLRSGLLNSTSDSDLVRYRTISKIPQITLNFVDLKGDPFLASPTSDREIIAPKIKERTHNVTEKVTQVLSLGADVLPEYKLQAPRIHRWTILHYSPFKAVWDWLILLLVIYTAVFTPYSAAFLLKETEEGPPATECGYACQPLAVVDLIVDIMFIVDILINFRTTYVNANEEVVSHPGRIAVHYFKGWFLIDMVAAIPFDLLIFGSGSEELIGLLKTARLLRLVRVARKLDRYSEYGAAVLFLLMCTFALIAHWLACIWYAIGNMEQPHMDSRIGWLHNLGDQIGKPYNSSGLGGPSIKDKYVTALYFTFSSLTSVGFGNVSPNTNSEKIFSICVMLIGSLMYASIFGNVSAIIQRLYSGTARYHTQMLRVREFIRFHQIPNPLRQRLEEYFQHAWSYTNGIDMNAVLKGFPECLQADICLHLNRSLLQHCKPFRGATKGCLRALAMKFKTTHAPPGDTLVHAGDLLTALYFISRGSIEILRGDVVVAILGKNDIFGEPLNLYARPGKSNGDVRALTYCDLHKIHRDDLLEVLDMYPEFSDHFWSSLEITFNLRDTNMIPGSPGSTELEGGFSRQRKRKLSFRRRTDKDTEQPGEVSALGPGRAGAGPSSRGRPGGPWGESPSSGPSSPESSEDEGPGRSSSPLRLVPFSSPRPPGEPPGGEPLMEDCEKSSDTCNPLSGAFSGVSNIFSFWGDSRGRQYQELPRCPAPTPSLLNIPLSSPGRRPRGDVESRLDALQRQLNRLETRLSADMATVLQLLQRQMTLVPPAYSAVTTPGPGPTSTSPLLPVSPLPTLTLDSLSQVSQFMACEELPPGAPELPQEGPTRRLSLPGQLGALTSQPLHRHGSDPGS

[1] = Displacement of [3H]2-BFI from imidazoline I2 receptor high affinity site in Swiss mouse brain cerebral cortex membrane measured after 45 mins by liquid scintillation counting spectrometry
[2] = Terminal half life in CD-1 mouse at 10 mg/kg, po measured after 24 hrs by HPLC/UV-VS analysis; assay type: ADME, organism-based; settings: in vivo, read-out: beta t1/2 (converted)
Summary of the method: (§2)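 Male CD1 mice (40–50 g, n = 3–4 per group) received a single 10 mg/kg dose. Plasma was taken at 15, 30, 45 and 60 min and 2, 3, 4, 5, 8 and 24 h. Drug was measured by HPLC-UV at 290 nm against a calibration of 0,025-5 μg/mL. Non-compartmental analysis used the mean curve: t1/2β = ln2/β from least-squares terminal slope; Tmax read directly.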

NCI-H460 = assay: Cytotoxicity against human NCI-H460 cells at 100 uM by real time IncuCyte proliferation assay; assay type: cell-based; settings: nci-h460, 100 µM; summary of the method: as §1
CAPAN-1 = assay: Cytotoxicity against human CAPAN-1 cells at 100 uM by real time IncuCyte proliferation assay; assay type: cell-based; settings: capan-1, 100 µM; summary of the method: as §1
[3] = Displacement of [3H]2-BFI from imidazoline I2 receptor high affinity site in post-mortem human brain frontal cortex membrane two site model measured after 45 mins by liquid scintillation counting spectrometry
[4] = Solubility of compound at pH 1.13; assay type: physicochemical; settings: buffer
Summary of the method: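 Solubility was measured at pH 1.13, 4.61 and 6.97, simulating gastric and intestinal fluids, and classed by European Pharmacopoeia terms.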

[5] = Microsomal stability in mouse liver microsomes assessed as parent compound remaining after 60 mins; assay type: ADME, Microsome; settings: read-out: Stabilty
Summary of the method: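 Human and mouse microsomes, incubation for 60 min, with percentage of parent compound remaining reported.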

[6] = Tmax in CD-1 mouse at 10 mg/kg, po measured after 24 hrs by HPLC/UV-VS analysis; assay type: ADME, organism-based; settings: in vivo; summary of the method: as §2
Mus musculus [7] = species: Mus musculus; assay: Displacement of [3H]2-BFI from imidazoline I2 receptor in Swiss mouse brain cerebral cortex membrane assessed as occupancy at high affinity site measured after 45 mins by liquid scintillation counting spectrometry
[8] = Cytotoxicity against human DND41 cells at 100 uM by real time IncuCyte proliferation assay; assay type: cell-based; settings: dnd41, 100 µM; summary of the method: as §1
[9] = molecular target: T1, Adrenergic receptor alpha-2 (Homo sapiens, UniProt P08913+P18825+P18089); assay: Displacement of [3H]-RX821002 from adrenergic alpha 2 receptor in post-mortem human brain frontal cortex membrane measured after 30 mins by liquid scintillation counting spectrometry; assay type: cell membranes
T1 sequence (P08913 whole entry): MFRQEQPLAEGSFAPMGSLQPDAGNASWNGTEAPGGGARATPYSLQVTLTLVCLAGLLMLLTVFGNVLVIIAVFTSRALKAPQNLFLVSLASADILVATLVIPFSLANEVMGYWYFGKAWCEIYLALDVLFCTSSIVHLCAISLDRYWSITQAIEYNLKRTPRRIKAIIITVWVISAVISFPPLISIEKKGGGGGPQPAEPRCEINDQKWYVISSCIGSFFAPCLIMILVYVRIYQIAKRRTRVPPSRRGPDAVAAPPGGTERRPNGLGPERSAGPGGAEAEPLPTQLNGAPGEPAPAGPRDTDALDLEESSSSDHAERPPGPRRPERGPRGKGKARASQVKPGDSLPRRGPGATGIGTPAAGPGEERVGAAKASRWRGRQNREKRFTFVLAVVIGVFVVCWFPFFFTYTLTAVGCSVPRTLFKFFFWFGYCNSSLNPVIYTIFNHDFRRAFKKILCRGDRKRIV
T1 sequence (P18825 whole entry): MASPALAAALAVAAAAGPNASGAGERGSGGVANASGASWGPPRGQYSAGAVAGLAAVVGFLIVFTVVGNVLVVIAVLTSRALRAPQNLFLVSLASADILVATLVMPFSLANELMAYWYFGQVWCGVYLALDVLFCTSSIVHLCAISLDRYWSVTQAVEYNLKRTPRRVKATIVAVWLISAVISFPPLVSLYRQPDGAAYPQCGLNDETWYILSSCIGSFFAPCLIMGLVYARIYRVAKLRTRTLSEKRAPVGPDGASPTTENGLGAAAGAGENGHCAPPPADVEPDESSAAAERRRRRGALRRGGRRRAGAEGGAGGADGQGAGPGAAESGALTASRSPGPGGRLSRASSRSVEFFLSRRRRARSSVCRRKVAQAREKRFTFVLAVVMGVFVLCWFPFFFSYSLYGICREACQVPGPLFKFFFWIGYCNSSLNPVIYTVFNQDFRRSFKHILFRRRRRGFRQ
T1 sequence (P18089 whole entry): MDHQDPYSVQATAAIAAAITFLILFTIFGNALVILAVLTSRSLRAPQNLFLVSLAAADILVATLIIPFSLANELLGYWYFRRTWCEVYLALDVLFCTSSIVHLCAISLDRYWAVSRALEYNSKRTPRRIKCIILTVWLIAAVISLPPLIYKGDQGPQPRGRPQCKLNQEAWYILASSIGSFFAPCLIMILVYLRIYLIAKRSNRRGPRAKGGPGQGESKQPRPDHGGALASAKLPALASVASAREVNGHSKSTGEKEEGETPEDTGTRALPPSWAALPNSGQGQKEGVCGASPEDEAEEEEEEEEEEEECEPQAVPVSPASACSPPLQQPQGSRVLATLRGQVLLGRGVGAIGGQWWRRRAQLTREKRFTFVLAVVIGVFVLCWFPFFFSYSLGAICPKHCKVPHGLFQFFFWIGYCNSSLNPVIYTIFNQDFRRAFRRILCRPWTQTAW

Mus musculus [10] = assay: Antialzheimer activity in 5xFAD transgenic Alzheimer disease mouse model assessed as decrease in iNOS expression at 1 mg/kg/day by Western blot analysis
HL-60 = assay: Cytotoxicity against human HL-60 cells at 100 uM by real time IncuCyte proliferation assay; assay type: cell-based; settings: hl-60, 100 µM; summary of the method: as §1
Cytochrome P450 2C9 = Cytochrome P450 2C9 (Homo sapiens, UniProt P11712); assay: Inhibition of CYP2C9 (unknown origin) at 10 uM; assay type: ADME
Sequence of Cytochrome P450 2C9 (P11712 whole entry): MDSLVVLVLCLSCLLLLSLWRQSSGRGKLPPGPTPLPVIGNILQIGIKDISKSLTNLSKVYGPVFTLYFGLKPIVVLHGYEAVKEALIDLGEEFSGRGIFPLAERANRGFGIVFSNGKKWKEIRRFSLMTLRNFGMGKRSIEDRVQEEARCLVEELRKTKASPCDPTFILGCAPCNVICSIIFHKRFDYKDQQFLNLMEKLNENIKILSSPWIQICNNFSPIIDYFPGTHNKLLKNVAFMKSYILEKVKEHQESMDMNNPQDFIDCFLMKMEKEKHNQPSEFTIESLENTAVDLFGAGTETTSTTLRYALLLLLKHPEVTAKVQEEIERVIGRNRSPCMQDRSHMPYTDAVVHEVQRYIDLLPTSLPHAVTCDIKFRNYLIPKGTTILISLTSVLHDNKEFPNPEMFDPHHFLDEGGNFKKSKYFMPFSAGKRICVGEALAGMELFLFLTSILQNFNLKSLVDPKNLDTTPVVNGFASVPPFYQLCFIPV
Summary of the method: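 Recombinant human CYP1A2, CYP2C9, CYP2C19, CYP2D6 and CYP3A4 (7-BFC or DBF as probe) were tested with probe substances and fluorescent detection, with test compound at 10 μM.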

For Cl.c1ccc2oc(-c3ncc[nH]3)cc2c1, the Activity (K562) was “Non-Toxic”, the inhibition at 10 µM (hERG (KCNH2)) was 4% and the pKi [1] was 9.92. For the same compound, the half-life [2] was 6.7 h, the Activity (NCI-H460) was “Non-Toxic” and the Activity (CAPAN-1) was “Non-Toxic”. The pKi [3] was 8.17, the solubility [4] was “Soluble” and the remaining at 1 h [5] was 36%. The Tmax [6] was 2 h, the Activity (Mus musculus [7]) was 41% and the Activity [8] was “Non-Toxic”. The pKi [9] was 3.18, the Activity (Mus musculus [10]) was “Active” and the Activity (HL-60) was “Non-Toxic”. The “inhibition (INH)” value (Cytochrome P450 2C9) was “Not Active”.
